ChEMBL document CHEMBL1134539, “Significance of asymmetric sites in choosing siderophores as deferration agents” (J Med Chem, 2001)
Where “and” joins values, the source holds several entries; their conditions need not be identical. Identical values can stand only once.

Experiments:
Paracoccus denitrificans [1] = test: Michaelis-Menten constant for accumulation of [55Fe]-labeled high-affinity component complexes by Paracoccus denitrificans; format: functional, organism-based
Summary of the method: (§1)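 Late log-phase P. denitrificans (ATCC 17741), grown in defined low-iron medium with 0.5 μM Fe(III), washed and resuspended in transport buffer to OD660 1.00. Suspensions were preincubated 15 min at 30 °C with shaking before [55Fe] ferric chelate was added at 0.1–5.0 μM. Samples were taken every 20 s for 2 min, stopped in chilled buffer, filtered, rinsed and scintillation counted. Initial rates were expressed per mg protein, and Km and Vmax were taken from Lineweaver–Burk fits.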

Paracoccus denitrificans [2] = test: Michaelis-Menten constant for accumulation of [55Fe]-labeled low-affinity component complexes by Paracoccus denitrificans; format: functional, organism-based; summary of the method: as §1
Paracoccus denitrificans [3] = test: Maximum velocity of accumulation of [55Fe]-labeled high-affinity component complexes by Paracoccus denitrificans; format: functional, organism-based; design: unit not given here; summary of the method: as §1
Paracoccus denitrificans [4] = test: Maximum velocity of accumulation of [55Fe]-labeled low-affinity component complexes by Paracoccus denitrificans; format: functional, organism-based; design: unit not given here; summary of the method: as §1
[5] = Iron clearance was stimulated by the compound was expressed as % distribution of excreted Fe in urine by subcutaneous dose of 150 umol/kg; format: ADME; conditions: in vivo, sc
Summary of the method: (§2)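 Non-iron-overloaded, bile duct-cannulated male Sprague–Dawley rats (about 400 g), housed in metabolic cages with free access to water. Single sc injection at 150 µmol/kg. Bile was collected at 3-h intervals for 48 h and urine every 24 h. Excreted iron was apportioned between bile and urine.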

[6] = Iron clearance was stimulated by the compound was expressed as % distribution of excreted Fe in bile by subcutaneous dose of 150 umol/kg; format: ADME; conditions: in vivo, sc; summary of the method: as §2
Rattus norvegicus = test: Iron clearance was stimulated by the compound was expressed as % efficiency by subcutaneous dose of 150 umol/kg; format: functional
Summary of the method: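 Bile duct-cannulated, non-iron-overloaded male Sprague–Dawley rats (about 400 g) were kept in metabolic cages and given one sc dose of 150 µmol/kg. Bile was collected every 3 h and urine every 24 h over 48 h. Efficiency is the excreted iron minus that of control animals, divided by the theoretical iron excretion from dose and coordination chemistry.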

Structure (SMILES)	Km (Paracoccus denitrificans [1]) [µM]	Km (Paracoccus denitrificans [2])	Vmax (Paracoccus denitrificans [3])	Vmax (Paracoccus denitrificans [4])	Distribution of excreted Fe [5] [%]	Distribution of excreted Fe [6] [%]	Efficiency (Rattus norvegicus) [%]
C[C@H]1OC(c2cccc(O)c2O)=N[C@@H]1C(=O)N(CCCCNC(=O)c1cccc(O)c1O)CCCNC(=O)c1cccc(O)c1O	0.11	0.55 µM and 0.53 µM	157 and 153	245 and 247			
C[C@H]1OC(c2cccc(O)c2O)=NC1C(=O)N(CCCNC(=O)c1cccc(O)c1O)CCCNC(=O)c1cccc(O)c1O (stereo not given in full)	0.23	2.2 µM	129	413	15.4	84.6	13.8
C[C@H]1OC(c2cccc(O)c2O)=N[C@@H]1C(=O)N(CCCCNC(=O)c1cccc(O)c1O)CCCCNC(=O)c1cccc(O)c1O	0.17	1 µM	138	229			
C[C@@H]1OC(c2cccc(O)c2O)=N[C@H]1C(=O)N(CCCNC(=O)c1cccc(O)c1O)CCCNC(=O)c1cccc(O)c1O		3.5 µM		96	9.2	90.8	16
